Holding throughout (format): cell-based
For experiment [1], the target named is T1, Protein cereblon/Induced myeloid leukemia cell differentiation protein Mcl-1 (Homo sapiens) (UniProt Q07820+Q96SW2). Nature of the experiment: Protac activity at Cereblon/MCL1 long isoform in human OPM2 cells assessed as MCL1 long isoform abundance at 50 nM after 24 hrs by immunoblot analysis relative to control. On the technique in general: A western blot detects proteins with antibodies after separation by electrophoresis.

For experiment [2], the target named is T1, Protein cereblon/Induced myeloid leukemia cell differentiation protein Mcl-1 (Homo sapiens). Kind of experiment: Protac activity at Cereblon/MCL1 long isoform in human MM1S cells assessed as MCL1 long isoform level at 300 nM pre-incubated for 72 hrs followed by cycloheximide addition and measured after 60 mins by immunoblot analysis (reference value: 82%). Summed up: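 Cycloheximide chase: cells were treated for 72 h with DMSO or degrader, with cycloheximide added for the final 30, 60 or 120 min. OPM2 and MM1.S cells were used, and wild-type OPM2 was compared with OPM2 CRBN-/- at 60 and 120 min. MCL1 was detected by immunoblot.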

The target of experiment [3] is T2, Induced myeloid leukemia cell differentiation protein Mcl-1 (Homo sapiens, UniProt Q07820). Kind of experiment: Induction of MCL1 short isoform degradation in CRBN-/- human OPM2 cells assessed as protein abundance at 50 nM after 48 hrs by immunoblot analysis relative to control. The procedure, abridged: (§1)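 OPM2 multiple myeloma cells, wild type or CRBN-knockout, were treated for 48 h with degrader or DMSO vehicle. MCL1 long and short isoforms were detected by immunoblot and levels compared with DMSO controls.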

In experiment [4] the target is T2, Induced myeloid leukemia cell differentiation protein Mcl-1. Kind of experiment: Induction of MCL1 long isoform degradation in CRBN-/- human OPM2 cells assessed as protein abundance at 100 nM after 48 hrs by immunoblot analysis relative to control. Summed up: as §1
Experiment [5] concerns the target T1, Protein cereblon/Induced myeloid leukemia cell differentiation protein Mcl-1 (Homo sapiens). Kind of experiment: Protac activity at Cereblon/MCL1 in human OPM2 cells assessed as protein abundance at 250 nM after 48 hrs by immunoblot analysis relative to control. The procedure, abridged: as §1
The target is the same in experiment [6]. Kind of experiment: Protac activity at Cereblon/MCL1 in human OPM2 cells assessed as protein abundance at 25 nM after 48 hrs by immunoblot analysis relative to control. Summed up: as §1

Structures are written as SMILES.

T1 sequence (Q07820 whole entry, looked up, canonical isoform): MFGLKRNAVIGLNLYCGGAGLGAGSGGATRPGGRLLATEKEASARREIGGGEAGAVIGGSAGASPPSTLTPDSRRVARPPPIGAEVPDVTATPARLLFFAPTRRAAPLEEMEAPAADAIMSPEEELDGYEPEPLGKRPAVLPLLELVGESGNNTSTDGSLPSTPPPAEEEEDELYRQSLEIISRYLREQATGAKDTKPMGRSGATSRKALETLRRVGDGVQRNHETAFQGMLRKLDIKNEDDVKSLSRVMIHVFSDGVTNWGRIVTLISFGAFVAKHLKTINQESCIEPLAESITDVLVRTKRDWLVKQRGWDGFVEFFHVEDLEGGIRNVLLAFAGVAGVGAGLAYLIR
T1 sequence (Q96SW2 whole entry, looked up, canonical isoform): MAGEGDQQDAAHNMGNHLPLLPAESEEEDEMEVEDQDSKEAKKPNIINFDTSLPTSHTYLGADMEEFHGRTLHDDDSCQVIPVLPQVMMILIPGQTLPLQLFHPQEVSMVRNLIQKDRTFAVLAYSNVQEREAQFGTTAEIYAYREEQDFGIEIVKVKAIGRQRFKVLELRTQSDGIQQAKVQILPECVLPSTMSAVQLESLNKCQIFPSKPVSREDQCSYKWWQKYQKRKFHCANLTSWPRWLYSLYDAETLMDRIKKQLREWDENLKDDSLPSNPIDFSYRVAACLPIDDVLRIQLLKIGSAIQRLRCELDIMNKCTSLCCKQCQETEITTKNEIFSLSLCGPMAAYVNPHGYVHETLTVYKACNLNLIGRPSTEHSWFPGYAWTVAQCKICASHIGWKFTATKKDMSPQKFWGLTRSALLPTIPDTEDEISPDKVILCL
T2 sequence (Q07820 whole entry, canonical isoform): as the sequence (Q07820 whole entry, looked up, canonical isoform) above

In the case of `Cc1nn(C)c(COc2ccc(N3CCN(S(=O)(=O)N(C)C)CC3)cc2)c1-c1cccc2c(CCCOc3cccc4ccccc34)c(C(=O)O)n(CCN3CCN(C(=O)COc4cccc5c4C(=O)N(C4CCC(=O)NC4=O)C5=O)CC3)c12` (stereo unspecified), the Activity is 97% in experiment [1]; 58% in experiment [2]; 100% in experiment [3]; 90% in experiment [4]; 63% in experiment [5]; 89% in experiment [6].

Values taken from ChEMBL document CHEMBL4396889, “From Inhibition to Degradation: Targeting the Antiapoptotic Protein Myeloid Cell Leukemia 1 (MCL1)” (J Med Chem, 2019).
